In ChEMBL document CHEMBL1150387, “Development and experimental validation of a docking strategy for the generation of kinase-targeted libraries” (J Med Chem, 2008):

Assays:
[1] = molecular target: MAP kinase-activated protein kinase 2 (Homo sapiens) (UniProt P49137); test: Inhibition of MAPKAPK2 at 10 uM by HTRF assay relative to control
Summary of the method: (§1)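 HTRF kinase assay, one panel of kinases. Inhibitor stock 50 µM in 100% DMSO; tested at 10 µM. ATP and substrate at final levels near Km. Final buffer: 50 mM Hepes/NaOH pH 7.4, 40 µM Na3VO4, 0.005% Tween-20, 1 mM DTT, MnCl2 or MgCl2 at kinase-dependent levels. Started by adding ATP/substrate. Reaction run at room temperature, time varied by kinase. Detection mix in 50 mM Hepes pH 7.4, 0.1% BSA, 150 mM KF, incubated ≥1 h at room temperature. Activity expressed as % of uninhibited control; n=2.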

[2] = molecular target: Ribosomal protein S6 kinase alpha-3 (Homo sapiens) (UniProt P51812); test: Inhibition of RSK2 at 10 uM by HTRF assay relative to control; summary of the method: as §1
[3] = molecular target: Calcium/calmodulin-dependent protein kinase type II subunit alpha (Homo sapiens) (UniProt Q9UQM7); test: Inhibition of CaMK2alpha at 10 uM by HTRF assay relative to control; summary of the method: as §1
Sequence of Calcium/calmodulin-dependent protein kinase type II subunit alpha (Homo sapiens) (Q9UQM7 whole entry): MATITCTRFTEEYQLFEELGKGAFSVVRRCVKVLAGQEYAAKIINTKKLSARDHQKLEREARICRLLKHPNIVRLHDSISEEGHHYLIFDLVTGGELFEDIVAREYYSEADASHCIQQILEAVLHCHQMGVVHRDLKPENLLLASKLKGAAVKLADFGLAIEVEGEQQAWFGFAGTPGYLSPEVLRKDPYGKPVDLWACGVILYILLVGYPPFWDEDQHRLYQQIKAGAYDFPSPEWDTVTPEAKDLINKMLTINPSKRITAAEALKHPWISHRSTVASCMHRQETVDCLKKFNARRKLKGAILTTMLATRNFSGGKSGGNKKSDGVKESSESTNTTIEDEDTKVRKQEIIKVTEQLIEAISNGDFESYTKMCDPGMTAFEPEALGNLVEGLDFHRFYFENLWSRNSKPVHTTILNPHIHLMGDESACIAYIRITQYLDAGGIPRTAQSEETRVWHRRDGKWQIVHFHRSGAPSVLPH

[4] = molecular target: Mitogen-activated protein kinase 9 (Homo sapiens) (UniProt P45984); test: Inhibition of JNK2 at 10 uM by HTRF assay relative to control; summary of the method: as §1
Sequence of Mitogen-activated protein kinase 9 (Homo sapiens) (P45984 whole entry, looked up): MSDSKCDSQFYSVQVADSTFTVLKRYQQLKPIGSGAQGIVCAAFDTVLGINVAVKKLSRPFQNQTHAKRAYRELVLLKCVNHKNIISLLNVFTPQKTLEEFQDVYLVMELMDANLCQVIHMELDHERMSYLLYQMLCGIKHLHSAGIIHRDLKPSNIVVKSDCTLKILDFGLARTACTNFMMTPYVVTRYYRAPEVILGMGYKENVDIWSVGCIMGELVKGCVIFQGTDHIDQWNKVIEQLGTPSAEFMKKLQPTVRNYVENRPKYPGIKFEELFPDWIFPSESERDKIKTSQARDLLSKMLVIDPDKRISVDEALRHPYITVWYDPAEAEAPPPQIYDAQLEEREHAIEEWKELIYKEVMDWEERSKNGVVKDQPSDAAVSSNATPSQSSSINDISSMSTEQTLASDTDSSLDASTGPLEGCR

[5] = molecular target: Tyrosine-protein kinase Fes/Fps (Homo sapiens) (UniProt P07332); test: Inhibition of FES at 10 uM by HTRF assay relative to control; summary of the method: as §1
Sequence of Tyrosine-protein kinase Fes/Fps (Homo sapiens) (P07332 whole entry): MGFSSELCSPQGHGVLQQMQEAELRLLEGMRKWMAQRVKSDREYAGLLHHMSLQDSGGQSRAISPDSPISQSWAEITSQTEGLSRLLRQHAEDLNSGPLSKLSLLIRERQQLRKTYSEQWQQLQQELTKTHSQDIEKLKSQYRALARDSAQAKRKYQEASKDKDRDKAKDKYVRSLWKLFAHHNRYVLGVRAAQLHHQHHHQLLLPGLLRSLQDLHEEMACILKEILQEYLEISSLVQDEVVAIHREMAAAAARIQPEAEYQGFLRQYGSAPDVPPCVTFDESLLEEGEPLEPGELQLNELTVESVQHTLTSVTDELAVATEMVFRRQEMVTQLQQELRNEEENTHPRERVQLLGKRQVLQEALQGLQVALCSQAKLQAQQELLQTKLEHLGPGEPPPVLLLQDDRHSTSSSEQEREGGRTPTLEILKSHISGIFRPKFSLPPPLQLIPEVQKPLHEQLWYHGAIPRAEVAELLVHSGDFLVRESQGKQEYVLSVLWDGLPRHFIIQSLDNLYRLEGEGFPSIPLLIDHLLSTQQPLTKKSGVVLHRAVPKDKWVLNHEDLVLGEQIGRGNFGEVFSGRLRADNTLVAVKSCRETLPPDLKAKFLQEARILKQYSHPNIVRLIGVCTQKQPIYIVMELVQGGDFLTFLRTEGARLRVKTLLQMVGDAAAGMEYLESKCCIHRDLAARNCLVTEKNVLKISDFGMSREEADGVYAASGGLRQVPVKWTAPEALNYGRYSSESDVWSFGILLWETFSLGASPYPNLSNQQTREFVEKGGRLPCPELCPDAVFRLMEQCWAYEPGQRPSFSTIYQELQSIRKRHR

[6] = molecular target: T1, Tyrosine-protein kinase JAK3 (Homo sapiens) (UniProt P52333); test: Inhibition of JAK3 at 10 uM by HTRF assay relative to control; summary of the method: as §1
T1 sequence (whole entry): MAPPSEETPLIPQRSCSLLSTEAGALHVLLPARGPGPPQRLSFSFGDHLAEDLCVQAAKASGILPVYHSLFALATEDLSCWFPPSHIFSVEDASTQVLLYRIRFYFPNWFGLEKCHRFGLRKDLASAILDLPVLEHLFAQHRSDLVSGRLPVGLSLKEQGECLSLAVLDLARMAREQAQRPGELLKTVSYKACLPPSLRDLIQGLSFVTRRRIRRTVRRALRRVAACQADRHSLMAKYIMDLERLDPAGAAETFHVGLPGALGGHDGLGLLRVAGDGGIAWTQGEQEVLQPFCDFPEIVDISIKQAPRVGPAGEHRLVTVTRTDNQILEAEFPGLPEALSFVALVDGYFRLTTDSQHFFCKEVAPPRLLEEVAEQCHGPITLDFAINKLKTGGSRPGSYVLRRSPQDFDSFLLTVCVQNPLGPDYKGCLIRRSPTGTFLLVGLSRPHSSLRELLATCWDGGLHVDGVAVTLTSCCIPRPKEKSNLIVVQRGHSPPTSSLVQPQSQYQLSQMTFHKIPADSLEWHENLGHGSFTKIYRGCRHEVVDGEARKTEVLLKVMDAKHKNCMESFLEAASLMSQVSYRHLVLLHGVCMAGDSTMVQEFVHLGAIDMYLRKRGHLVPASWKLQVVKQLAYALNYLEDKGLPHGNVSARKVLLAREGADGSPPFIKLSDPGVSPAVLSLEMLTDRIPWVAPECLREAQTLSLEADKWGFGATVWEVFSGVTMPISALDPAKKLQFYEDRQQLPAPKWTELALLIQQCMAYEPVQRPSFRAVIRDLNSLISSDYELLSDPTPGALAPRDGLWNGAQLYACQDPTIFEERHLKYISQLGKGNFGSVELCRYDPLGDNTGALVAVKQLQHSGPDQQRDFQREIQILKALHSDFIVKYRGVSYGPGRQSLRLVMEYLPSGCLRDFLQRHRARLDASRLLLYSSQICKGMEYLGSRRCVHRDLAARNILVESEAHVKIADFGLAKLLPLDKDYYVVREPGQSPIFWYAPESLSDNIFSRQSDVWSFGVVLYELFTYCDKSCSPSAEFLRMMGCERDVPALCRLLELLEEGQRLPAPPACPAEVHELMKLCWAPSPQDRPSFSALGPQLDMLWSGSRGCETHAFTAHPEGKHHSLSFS

[7] = molecular target: Ribosomal protein S6 kinase beta-1 (Homo sapiens) (UniProt P23443); test: Inhibition of p70S6K at 10 uM by HTRF assay relative to control; summary of the method: as §1
Sequence of Ribosomal protein S6 kinase beta-1 (Homo sapiens) (P23443 whole entry, looked up): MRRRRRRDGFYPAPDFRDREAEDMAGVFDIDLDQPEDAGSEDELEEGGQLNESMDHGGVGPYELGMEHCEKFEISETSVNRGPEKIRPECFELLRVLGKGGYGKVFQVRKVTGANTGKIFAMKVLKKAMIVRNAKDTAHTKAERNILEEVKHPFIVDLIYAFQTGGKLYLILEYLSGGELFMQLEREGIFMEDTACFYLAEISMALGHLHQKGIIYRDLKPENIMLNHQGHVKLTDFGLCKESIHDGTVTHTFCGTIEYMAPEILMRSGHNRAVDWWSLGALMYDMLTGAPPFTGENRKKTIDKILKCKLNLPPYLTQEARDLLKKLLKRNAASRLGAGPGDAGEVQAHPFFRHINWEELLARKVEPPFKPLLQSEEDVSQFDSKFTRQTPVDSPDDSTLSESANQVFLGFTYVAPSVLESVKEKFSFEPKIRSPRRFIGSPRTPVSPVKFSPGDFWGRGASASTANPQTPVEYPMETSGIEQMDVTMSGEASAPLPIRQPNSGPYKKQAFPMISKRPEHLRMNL

[8] = molecular target: Cyclin-dependent kinase 2 (Homo sapiens) (UniProt P24941); test: Inhibition of CDK2 at 10 uM by HTRF assay relative to control; summary of the method: as §1
[9] = molecular target: Fibroblast growth factor receptor 1 (Homo sapiens) (UniProt P11362); test: Inhibition of FGFR1 at 10 uM by HTRF assay relative to control; summary of the method: as §1
Sequence of Fibroblast growth factor receptor 1 (Homo sapiens) (P11362 22-822 limits assumed): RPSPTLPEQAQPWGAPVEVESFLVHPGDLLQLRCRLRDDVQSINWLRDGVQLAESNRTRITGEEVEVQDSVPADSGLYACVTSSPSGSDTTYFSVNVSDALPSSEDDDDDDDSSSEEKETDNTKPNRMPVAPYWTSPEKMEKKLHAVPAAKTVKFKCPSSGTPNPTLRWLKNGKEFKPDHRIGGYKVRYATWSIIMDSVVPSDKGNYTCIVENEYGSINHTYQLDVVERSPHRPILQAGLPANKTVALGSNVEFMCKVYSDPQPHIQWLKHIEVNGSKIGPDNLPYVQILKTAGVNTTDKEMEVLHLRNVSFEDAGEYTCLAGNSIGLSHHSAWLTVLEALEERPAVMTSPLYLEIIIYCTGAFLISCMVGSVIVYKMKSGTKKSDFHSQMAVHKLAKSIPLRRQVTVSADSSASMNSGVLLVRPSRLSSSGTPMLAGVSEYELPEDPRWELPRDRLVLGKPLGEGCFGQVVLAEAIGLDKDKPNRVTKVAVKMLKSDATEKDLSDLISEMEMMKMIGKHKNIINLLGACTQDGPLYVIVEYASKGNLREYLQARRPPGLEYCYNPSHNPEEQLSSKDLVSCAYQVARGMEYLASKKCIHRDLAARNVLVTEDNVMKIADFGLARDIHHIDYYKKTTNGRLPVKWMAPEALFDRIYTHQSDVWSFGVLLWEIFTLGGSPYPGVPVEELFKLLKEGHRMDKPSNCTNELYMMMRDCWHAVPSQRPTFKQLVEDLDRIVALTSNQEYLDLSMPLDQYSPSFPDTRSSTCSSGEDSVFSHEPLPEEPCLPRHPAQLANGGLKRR

[10] = molecular target: Mitogen-activated protein kinase 1 (Homo sapiens) (UniProt P28482); test: Inhibition of ERK2 at 10 uM by HTRF assay relative to control; summary of the method: as §1
Sequence of Mitogen-activated protein kinase 1 (Homo sapiens) (P28482 whole entry): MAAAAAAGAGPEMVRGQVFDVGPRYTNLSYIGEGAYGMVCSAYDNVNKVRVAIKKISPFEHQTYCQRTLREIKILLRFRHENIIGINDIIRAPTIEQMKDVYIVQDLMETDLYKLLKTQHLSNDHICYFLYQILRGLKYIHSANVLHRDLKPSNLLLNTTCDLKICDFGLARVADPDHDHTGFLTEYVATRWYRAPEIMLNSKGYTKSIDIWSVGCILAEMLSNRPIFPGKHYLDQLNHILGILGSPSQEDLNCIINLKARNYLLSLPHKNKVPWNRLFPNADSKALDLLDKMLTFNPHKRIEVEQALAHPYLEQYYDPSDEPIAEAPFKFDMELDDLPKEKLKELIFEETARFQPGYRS

[11] = molecular target: Receptor-type tyrosine-protein kinase FLT3 (Homo sapiens) (UniProt P36888); test: Inhibition of FLT3 at 10 uM by HTRF assay relative to control; summary of the method: as §1
[12] = molecular target: Serine/threonine-protein kinase Chk2 (Homo sapiens) (UniProt O96017); test: Inhibition of CHK2 at 10 uM by HTRF assay relative to control; summary of the method: as §1
[13] = molecular target: Protein kinase C alpha type (Homo sapiens) (UniProt P17252); test: Inhibition of PKCalpha at 10 uM by HTRF assay relative to control; summary of the method: as §1
[14] = molecular target: Vascular endothelial growth factor receptor 1 (Homo sapiens) (UniProt P17948); test: Inhibition of FLT1 at 10 uM by HTRF assay relative to control; summary of the method: as §1
[15] = molecular target: T2, Calcium/calmodulin-dependent protein kinase type IV (Homo sapiens) (UniProt Q16566); test: Inhibition of CaMK4 at 10 uM by HTRF assay relative to control; summary of the method: as §1
T2 sequence (whole entry): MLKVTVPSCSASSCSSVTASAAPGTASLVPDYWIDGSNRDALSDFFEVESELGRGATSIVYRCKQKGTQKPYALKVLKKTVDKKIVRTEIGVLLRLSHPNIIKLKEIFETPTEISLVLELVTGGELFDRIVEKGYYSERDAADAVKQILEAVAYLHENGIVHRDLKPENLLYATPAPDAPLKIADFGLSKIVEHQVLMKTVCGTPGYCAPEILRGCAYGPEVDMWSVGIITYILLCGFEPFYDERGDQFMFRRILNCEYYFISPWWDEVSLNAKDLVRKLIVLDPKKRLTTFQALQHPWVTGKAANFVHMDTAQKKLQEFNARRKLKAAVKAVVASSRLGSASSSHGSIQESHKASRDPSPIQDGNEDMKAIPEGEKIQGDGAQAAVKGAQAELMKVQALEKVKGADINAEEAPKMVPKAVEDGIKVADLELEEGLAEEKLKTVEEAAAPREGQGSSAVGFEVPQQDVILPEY

[16] = molecular target: High affinity nerve growth factor receptor (Homo sapiens) (UniProt P04629); test: Inhibition of TrkA at 10 uM by HTRF assay relative to control; summary of the method: as §1
[17] = molecular target: Protein kinase C gamma type (Homo sapiens) (UniProt P05129); test: Inhibition of PKCgamma at 10 uM by HTRF assay relative to control; summary of the method: as §1

Row | inhibition [1] [%] | inhibition [2] [%] | inhibition [3] [%] | inhibition [4] [%] | inhibition [5] [%] | inhibition [6] [%] | inhibition [7] [%] | inhibition [8] [%] | inhibition [9] [%] | inhibition [10] [%] | inhibition [11] [%] | inhibition [12] [%] | inhibition [13] [%] | inhibition [14] [%] | inhibition [15] [%] | inhibition [16] [%] | inhibition [17] [%] | SMILES
1 | 1 | 0 | 0 | 8 | 0 | 0 | 5 | 6 | 0 | 1 | 0 | 3 | 0 | 0 | 0 | 4 | 4 | COC(=O)C(CO)NC(=O)[C@@H]1CCCN1c1nccc(Oc2cccc(C)c2)n1 (stereo partly drawn)
2 | 0 | 0 | 0 | 22 | 22 | 3 | 8 | 12 | 5 | 4 | 15 | 0 | 7 | 0 | 0 | 7 | 2 | Cc1cccc(N(C)c2cc(Nc3cccc(C(=O)NCCCn4ccnc4)c3)ncn2)c1
3 | 1 | 0 | 0 | 5 | 9 | 0 | 11 | 2 | 0 | 0 | 0 | 0 | 0 | 0 | 0 | 7 | 0 | Nc1nc(Nc2ccc(C(=O)NCCc3ccncc3)cc2)cc(N2CCOCC2)n1
4 | 2 | 5 | 0 | 2 | 8 | 0 | 9 | 7 | 0 | 0 | 0 | 0 | 5 | 3 | 0 | 9 | 0 | COC[C@@H]1CCCN1C(=O)[C@@H]1CCCN1c1cc(Nc2cccc(OC)c2)nc(N)n1
5 | 0 | 0 | 0 | 32 | 18 | 11 | 14 | 2 | 6 | 1 | 1 | 3 | 2 | 4 | 0 | 7 | 0 | COc1cccc(Nc2cc(Nc3cccc(C(=O)NCCCn4ccnc4)c3)nc(N)n2)c1
6 | 0 | 0 | 0 | 5 | 24 | 0 | 7 | 10 | 5 | 5 | 0 | 0 | 0 | 0 | 0 | 2 | 2 | Cc1cccc(N(C)c2cc(N3CCN(C(=O)Cc4c[nH]c5ccccc45)CC3)ncn2)c1
7 | 0 | 0 | 0 | 2 | 7 | 9 | 12 | 6 | 0 | 1 | 0 | 0 | 0 | 0 | 0 | 7 | 5 | COc1ccc(-c2noc(CN3CCN(c4cc(Nc5cccc(O)c5)ncn4)CC3)n2)cc1
8 | 0 | 0 | 0 | 9 | 7 | 18 | 8 | 1 | 7 | 0 | 0 | 4 | 0 | 15 | 0 | 9 | 1 | COc1cccc(Nc2cc(Nc3cccc(C(=O)N(C)CCc4ccccn4)c3)nc(N)n2)c1
9 | 0 | 14 | 0 | 7 | 18 | 15 | 4 | 9 | 21 | 0 | 29 | 0 | 6 | 5 | 0 | 12 | 5 | CC(=O)N1CCN(C(=O)c2cccc(Nc3cc(N(C)c4cccc(C)c4)ncn3)c2)CC1
10 | 6 | 62 | 0 | 51 | 18 | 41 | 79 | 0 | 49 | 40 | 98 | 28 | 0 | 43 | 0 | 0 | 28 | O=C(NCc1cccnc1)c1cccc(-c2ccc(Nc3ccc4ncsc4c3)nn2)c1
11 | 0 | 5 | 0 | 38 | 17 | 0 | 16 | 15 | 0 | 0 | 35 | 0 | 2 | 32 | 0 | 8 | 0 | O=C(NCc1ccncc1)c1cccc(Nc2cc(Nc3cccc(Br)c3)ncn2)c1
12 | 0 | 0 | 0 | 4 | 15 | 7 | 9 | 21 | 30 | 6 | 0 | 0 | 5 | 3 | 0 | 10 | 6 | Cc1cccc(N(C)c2cc(Nc3cccc(C(=O)N(C)CCc4ccccn4)c3)ncn2)c1
13 | 0 | 0 | 0 | 0 | 5 | 8 | 3 | 4 | 0 | 0 | 0 | 3 | 0 | 0 | 0 | 8 | 5 | COC[C@@H]1CCCN1C(=O)C1CCCN1c1cc(Nc2cccc(Br)c2)ncn1 (stereo partly drawn)
14 | 0 | 0 | 0 | 2 | 4 | 0 | 7 | 3 | 7 | 0 | 0 | 0 | 0 | 2 | 0 | 7 | 5 | COc1cccc(Nc2cc(N3CCC[C@H]3C(=O)NCCc3ccc(O)cc3)nc(N)n2)c1
